Calls of active or inactive are those of the source. The calls are words filed in the database; no cut-off is given here.
Assays:
[1] = organism: Homo sapiens; test: Selectivity index, ratio of IC50 for BuChE in human serum to IC50 for AChE in human erythrocytes measured by DTNB reagent based Ellman's method; assay type: cell-based
[2] = target: Acetylcholinesterase (Homo sapiens) (UniProt P22303); test: Inhibition of AChE in human erythrocytes assessed as inhibition of AChE-induced amyloid beta(1 to 42) aggregation at Abeta42:compound concentration ratio of 10:20 measured after 48 hrs by thioflavin-T assay; assay type: cell-based; settings: Erythrocyte
Summary of the method: (§1)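 Aβ1-42 (stock in 1% ammonium hydroxide; final 10 μM) plus human erythrocyte AChE. Incubated 48 h at 37 °C with or without compound (5, 10, 20 μM; DMSO stock diluted in PBS pH 7.4). Then diluted in 50 mM glycine-NaOH pH 8.0 containing 5 μM thioflavin T. Fluorescence normalised to control; three separate experiments.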

[3] = system: MC65; test: Neuroprotective activity in human MC65 cells cultured in TC-deficient medium assessed as inhibition of TC-deficiency induced oxidative stress by measuring increase in cell viability at 1 to 80 uM measured after 12 hrs by MTT assay; assay type: functional, cell-based; settings: dose 1-80 µM
Summary of the method: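 MC65 cells grown in MEM, PBS-washed and resuspended in MEM, then seeded at 5×10⁴ cells/well with or without TC. Compounds (80–1 μM) added to TC-free wells and incubated 12 h at 37 °C. MTT (5 mg/ml) added for a further 4 h; formazan dissolved in DMSO:H₂O 1:1 and read at 570 nm. Viability expressed as % of +TC control. Triplicate wells, three runs.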

[4] = target: Amyloid-beta precursor protein (Homo sapiens) (UniProt P05067); test: Inhibition of self-induced amyloid beta (1 to 42) (unknown origin) aggregation assessed as reduced particle size at 10 uM measured after 48 hrs by Dynamic light scattering analysis
Summary of the method: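 Aβ1-42 stock (100 μM) in PBS pH 7.4, […], incubated with compound (10 μM) in the dark at 37 °C for 48 h. Particle size distribution then measured by dynamic light scattering.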

[5] = target: Acetylcholinesterase (Homo sapiens) (UniProt P22303); test: Inhibition of AChE in human erythrocytes assessed as inhibition of AChE-induced amyloid beta(1 to 42) aggregation at Abeta42:compound concentration ratio of 10:10 measured after 48 hrs by thioflavin-T assay; assay type: cell-based; settings: Erythrocyte; summary of the method: as §1
[6] = target: Acetylcholinesterase (Homo sapiens) (UniProt P22303); test: Inhibition of AChE in human erythrocytes assessed as inhibition of AChE-induced amyloid beta (1 to 42) aggregation by measuring reduced particle size at 10 uM measured after 48 hrs by Dynamic light scattering analysis; assay type: cell-based; settings: Erythrocyte
Summary of the method: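 Aβ1-42 with AChE (10 unit/mL) incubated with compound at 10 μM in PBS pH 7.4, in the dark for 48 h at 37 °C. Particle size distribution then measured by dynamic light scattering.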

[7] = target: Amyloid-beta precursor protein (Homo sapiens) (UniProt P05067); test: Inhibition of amyloid beta (1 to 42) (unknown origin) aggregation at 22 uM measured after 24 hrs by Transmission electron microscopy method
Summary of the method: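 Aβ1-42 (44 μM) co-incubated with compound (22 μM) at 37 °C for 24 h. 10 μL aliquots placed on carbon-coated copper grids, stained with 1% uranyl acetate, blotted and dried 15 min at room temperature. Fibril morphology imaged by […]TEM. Controls were Aβ1-42 alone at 37 °C for 24 h and Aβ1-42 alone at 0 h.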

[8] = target: Acetylcholinesterase (Homo sapiens) (UniProt P22303); test: Non-competitive inhibition of AChE in human erythrocytes assessed as ratio of Vmax to Km at 100 nM measured at 2 mins interval for 10 mins by Lineweaver-Burk plot analysis; assay type: cell-based; settings: Erythrocyte
Summary of the method: (§2)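 Human AChE kinetics in the Ellman DTNB assay. Inhibitor at 25, 50 and 100 nM, each with six ATCI concentrations, against an inhibitor-free series. Activity read every 2 min over 10 min. Km and Vmax from Michaelis–Menten non-linear regression; mechanism from Lineweaver–Burk plots; Ki from Dixon plot over four inhibitor concentrations and from slope/intercept replots. Triplicate.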

[9] = target: Acetylcholinesterase (Homo sapiens) (UniProt P22303); test: Non-competitive inhibition of AChE in human erythrocytes assessed as decrease in Vmax with constant Km measured at 2 mins interval for 10 mins by Lineweaver-Burk plot analysis; assay type: cell-based; settings: Erythrocyte; summary of the method: as §2
[10] = target: Acetylcholinesterase (Homo sapiens) (UniProt P22303); test: Non-competitive inhibition of AChE in human erythrocytes assessed as ratio of Vmax to Km at 50 nM measured at 2 mins interval for 10 mins by Lineweaver-Burk plot analysis; assay type: cell-based; settings: Erythrocyte; summary of the method: as §2
[11] = target: Acetylcholinesterase (Homo sapiens) (UniProt P22303); test: Non-competitive inhibition of AChE in human erythrocytes assessed as ratio of Vmax to Km at 25 nM measured at 2 mins interval for 10 mins by Lineweaver-Burk plot analysis; assay type: cell-based; settings: Erythrocyte; summary of the method: as §2

Chain of Amyloid-beta precursor protein (Homo sapiens) (P05067 whole entry): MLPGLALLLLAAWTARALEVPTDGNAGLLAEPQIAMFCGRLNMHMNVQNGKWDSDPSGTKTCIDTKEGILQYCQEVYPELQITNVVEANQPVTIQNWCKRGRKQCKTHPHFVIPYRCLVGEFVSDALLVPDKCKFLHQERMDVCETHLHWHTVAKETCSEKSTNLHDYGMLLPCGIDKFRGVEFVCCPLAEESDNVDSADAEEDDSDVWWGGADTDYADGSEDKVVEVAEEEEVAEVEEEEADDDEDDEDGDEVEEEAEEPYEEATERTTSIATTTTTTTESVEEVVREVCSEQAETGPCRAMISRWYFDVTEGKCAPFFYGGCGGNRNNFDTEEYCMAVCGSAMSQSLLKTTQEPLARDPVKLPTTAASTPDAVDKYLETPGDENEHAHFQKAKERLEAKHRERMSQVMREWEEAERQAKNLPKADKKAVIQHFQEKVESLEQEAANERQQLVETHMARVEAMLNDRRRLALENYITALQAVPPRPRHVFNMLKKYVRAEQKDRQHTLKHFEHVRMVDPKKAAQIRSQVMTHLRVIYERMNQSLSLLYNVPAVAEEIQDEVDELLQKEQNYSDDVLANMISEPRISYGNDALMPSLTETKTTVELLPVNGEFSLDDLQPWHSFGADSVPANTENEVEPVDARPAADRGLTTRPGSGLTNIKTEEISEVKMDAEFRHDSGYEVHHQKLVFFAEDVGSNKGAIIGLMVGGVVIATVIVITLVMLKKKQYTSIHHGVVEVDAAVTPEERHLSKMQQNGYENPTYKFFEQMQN
Chain of Acetylcholinesterase (Homo sapiens) (P22303 whole entry): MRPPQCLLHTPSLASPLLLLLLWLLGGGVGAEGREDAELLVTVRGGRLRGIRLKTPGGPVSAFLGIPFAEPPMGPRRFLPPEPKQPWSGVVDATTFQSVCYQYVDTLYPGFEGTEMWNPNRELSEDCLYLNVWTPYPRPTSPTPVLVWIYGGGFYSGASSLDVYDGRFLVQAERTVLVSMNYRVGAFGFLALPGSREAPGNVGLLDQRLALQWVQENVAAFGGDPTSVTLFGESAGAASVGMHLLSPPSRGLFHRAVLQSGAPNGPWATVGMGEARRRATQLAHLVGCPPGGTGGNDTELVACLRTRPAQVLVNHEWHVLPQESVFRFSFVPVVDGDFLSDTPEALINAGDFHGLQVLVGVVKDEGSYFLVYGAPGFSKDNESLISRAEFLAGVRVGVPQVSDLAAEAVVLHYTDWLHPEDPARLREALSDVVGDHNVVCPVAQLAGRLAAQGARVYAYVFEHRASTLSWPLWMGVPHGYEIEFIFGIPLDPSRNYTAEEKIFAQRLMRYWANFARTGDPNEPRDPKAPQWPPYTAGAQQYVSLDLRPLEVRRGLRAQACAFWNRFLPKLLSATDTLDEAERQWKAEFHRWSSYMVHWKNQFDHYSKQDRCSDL

SMILES	Ratio IC50 [1]	further results
CCOC(=O)c1c(C)nc(N2CCN(S(=O)(=O)c3ccc(N)c(OC)c3)CC2)nc1-c1ccc(OC)c(OC)c1	0.4	
CCOC(=O)c1c(C)nc(N2CCN(S(=O)(=O)c3ccc(NC(C)=O)cc3)CC2)nc1-c1ccc(OC)c(OC)c1	0.35	
CCOC(=O)c1c(C)nc(N2CCN(S(=O)(=O)c3ccc(N)c(OC)c3)CC2)nc1-c1ccc(OC)cc1	0.36	
CCOC(=O)c1c(C)nc(N2CCN(S(=O)(=O)c3ccc(NC(C)=O)c(OC)c3)CC2)nc1-c1ccc(OC)cc1	0.4	
CCOC(=O)c1c(C)nc(N2CCN(S(=O)(=O)c3ccc(N)c(F)c3)CC2)nc1-c1ccc(OC)c(OC)c1	0.37	
CCOC(=O)c1c(C)nc(N2CCN(S(=O)(=O)c3ccc(NC(C)=O)c(Cl)c3)CC2)nc1-c1ccccc1	0.61	
CCOC(=O)c1c(C)nc(N2CCN(S(=O)(=O)c3ccc(NC(C)=O)c(F)c3)CC2)nc1-c1ccccc1	0.35	
CCOC(=O)c1c(C)nc(N2CCN(S(=O)(=O)c3ccc(N)c(Cl)c3)CC2)nc1-c1ccc(OC)cc1	0.43	
CCOC(=O)c1c(C)nc(N2CCN(S(=O)(=O)c3ccc(NC(C)=O)c(F)c3)CC2)nc1-c1ccc(OC)cc1	0.42	
CCOC(=O)c1c(C)nc(N2CCN(S(=O)(=O)c3ccc(N)cc3)CC2)nc1-c1ccc(OC)cc1	0.33	
CCOC(=O)c1c(C)nc(N2CCN(S(=O)(=O)c3ccc(N)c(F)c3)CC2)nc1-c1ccc(OC)cc1	0.64	
CCOC(=O)c1c(C)nc(N2CCN(S(=O)(=O)c3ccc(N)c(Cl)c3)CC2)nc1-c1ccc(OC)c(OC)c1	0.28	inhibition [2]: 35.3%; Activity [3]: Active; inhibition [4]: Active; inhibition [5]: 22.2%; inhibition [6]: Active; inhibition [7]: Active
CCOC(=O)c1c(C)nc(N2CCN(S(=O)(=O)c3ccc(N)c(OC)c3)CC2)nc1-c1ccccc1	0.29	
CCOC(=O)c1c(C)nc(N2CCN(S(=O)(=O)c3ccc(NC(C)=O)c(OC)c3)CC2)nc1-c1ccccc1	0.42	
CCOC(=O)c1c(C)nc(N2CCN(S(=O)(=O)c3ccc(N)cc3)CC2)nc1-c1ccc(OC)c(OC)c1	0.31	
CCOC(=O)c1c(C)nc(N2CCN(S(=O)(=O)c3ccc(NC(C)=O)c(F)c3)CC2)nc1-c1ccc(OC)c(OC)c1	0.41	
CCOC(=O)c1c(C)nc(N2CCN(S(=O)(=O)c3ccc(NC(C)=O)cc3)CC2)nc1-c1ccccc1	0.54	
CCOC(=O)c1c(C)nc(N2CCN(S(=O)(=O)c3ccc(N)c(Cl)c3)CC2)nc1-c1ccccc1	0.57	
CCOC(=O)c1c(C)nc(N2CCN(S(=O)(=O)c3ccc(NC(C)=O)c(OC)c3)CC2)nc1-c1ccc(OC)c(OC)c1	0.38	
CCOC(=O)c1c(C)nc(N2CCN(S(=O)(=O)c3ccc(NC(C)=O)cc3)CC2)nc1-c1ccc(OC)cc1	0.42	
CCOC(=O)c1c(C)nc(N2CCN(S(=O)(=O)c3ccc(NC(C)=O)c(Cl)c3)CC2)nc1-c1ccc(OC)c(OC)c1	0.23	inhibition [2]: 51.3%; inhibition [4]: Active; inhibition [5]: 35.5%; Vmax/Km [8]: 0.056; inhibition [9]: Active; Vmax/Km [10]: 0.076; inhibition [6]: Active; Vmax/Km [11]: 0.094; inhibition [7]: Active
CCOC(=O)c1c(C)nc(N2CCN(S(=O)(=O)c3ccc(NC(C)=O)c(Cl)c3)CC2)nc1-c1ccc(OC)cc1	0.4	

Reference: ChEMBL document CHEMBL4732210, “Discovery of new phenyl sulfonyl-pyrimidine carboxylate derivatives as the potential multi-target drugs with effective anti-Alzheimer's action: Design, synthesis, crystal structure and in-vitro biological evaluation” (Eur J Med Chem, 2021)
